# Results reported in ChEMBL document CHEMBL1155337, “N-substituted bis-C-alkyloxadiazolones as dual effectors: efficient intermediates to amidoximes or amidines and prodrug candidates of potent antimalarials” (Bioorg Med Chem Lett, 2009).
# Activity calls are given as the source filed them. No cut-off for these calls is given here.
# Columns and labels:
# [1] = system: Plasmodium vinckei petteri; experiment: Antimalarial activity against Plasmodium vinckei petteri 279BY infected peroral daily dosed Swiss mice (Mus musculus) assessed as reduction in parasitaemia level measured after 4 days; type: functional; details: po, 96 h
# Summary of the method: (§1)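 Female Swiss mice were infected with P. vinckei petteri 279BY on day 0. Compound was given intraperitoneally or orally once daily for four consecutive days (days 1–4 post infection). Three doses were tested per compound, with 3 mice per dose. Parasitemia was monitored against untreated control, and cleared animals were followed 28 days for recrudescence. ED50 was derived from the dose series.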
# [2] = system: Plasmodium vinckei petteri; experiment: Antimalarial activity against Plasmodium vinckei petteri 279BY infected in Swiss mice (Mus musculus) assessed as reduction in parasitaemia level at 5 mg/kg, intraperitoneally relative to control; type: functional; set-up: scale not given: the % may be the effect or the level left; details: route intraperitoneal; summary of the method: as §1
# [3] = system: Plasmodium vinckei petteri; experiment: Antimalarial activity against Plasmodium vinckei petteri 279BY infected in Swiss mice (Mus musculus) assessed as reduction in parasitaemia level at 180 mg, perorally relative to control; type: functional; set-up: scale not given: the % may be the effect or the level left; summary of the method: as §1
# [4] = system: Plasmodium falciparum; experiment: Antimalarial activity against chloroquine-sensitive Plasmodium falciparum Nigerian; type: functional, organism-based
# Summary of the method: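 In vitro IC50 values are means of at least two independent experiments, each run in duplicate.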
# [5] = system: Plasmodium vinckei petteri; experiment: Antimalarial activity against Plasmodium vinckei petteri 279BY infected in Swiss mice (Mus musculus) assessed as reduction in parasitaemia level at 10 mg/kg, intraperitoneal measured after 4 days; type: functional; details: ip, 96 h; summary of the method: as §1
# [6] = system: Plasmodium vinckei petteri; experiment: Antimalarial activity against Plasmodium vinckei petteri 279BY infected in Swiss mice (Mus musculus) assessed as reduction in parasitaemia level at 90 mg/kg, perorally relative to control; type: functional; set-up: scale not given: the % may be the effect or the level left; details: route oral; summary of the method: as §1
# [7] = system: Plasmodium vinckei petteri; experiment: Antimalarial activity against Plasmodium vinckei petteri 279BY infected intraperitoneally daily dosed Swiss mice (Mus musculus) assessed as reduction in parasitaemia after 28 days; type: functional; details: ip, 672 h; summary of the method: as §1
# [8] = system: Mus musculus; experiment: Toxicity in Plasmodium vinckei petteri 279BY infected Swiss mice (Mus musculus) at >10 mg/kg, intraperitoneally; type: organism-based; details: in vivo, ip
# [9] = system: Plasmodium vinckei petteri; experiment: Antimalarial activity against Plasmodium vinckei petteri 279BY infected in Swiss mice (Mus musculus) at 10 mg/kg, intraperitoneal after 4 days; type: functional, organism-based; set-up: dose 10 mg/kg; summary of the method: as §1
# [10] = system: Mus musculus; experiment: Toxicity in Plasmodium vinckei petteri 279BY infected Swiss mice (Mus musculus) at 5 mg/kg, intraperitoneally; type: organism-based; set-up: dose 5 mg/kg, route intraperitoneal; details: in vivo, ip
IC50 [4],SMILES,ED50 [1],ED50 [5],further results
,N/C(CCCCCCCCCCCC/C(N)=N/O)=N\O,120 mg/kg,,
6200 nM,CCN/C(CCCCCCCCCCCC/C(=N/O)NCC)=N\O,> 180 mg/kg,3.1 mg/kg,Activity [2]: 76%; Activity [3]: 20%
6450 nM,COCCn1c(CCCCCCCCCCCCc2noc(=O)n2CCOC)noc1=O,90 mg/kg,> 20 mg/kg,Activity [6]: 50%
9.2 nM,COCCNC(=N)CCCCCCCCCCCCC(=N)NCCOC.Cl.Cl,> 90 mg/kg,8 mg/kg,ED50 [7]: 8 mg/kg
9.4 nM,CCNC(=N)CCCCCCCCCCCCC(=N)NCC.Cl.Cl,> 180 mg/kg,6.3 mg/kg,ED50 [7]: 6.3 mg/kg
14.4 nM,CNC(=N)CCCCCCCCCCCCC(=N)NC.Cl.Cl,> 180 mg/kg,,Activity [8]: Toxic; Activity [9]: inactive
10000 nM,CCn1c(CCCCCCCCCCCCc2noc(=O)n2CC)noc1=O,> 20 mg/kg,> 10 mg/kg,
10100 nM,CN/C(CCCCCCCCCCCC/C(=N/O)NC)=N\O,> 180 mg/kg,,Activity [2]: 44%; Activity [10]: Toxic
1040 nM,O/N=C(/CCCCCCCCCCCC/C(=N/O)NCc1ccccc1)NCc1ccccc1,> 90 mg/kg,> 20 mg/kg,
,Cc1c(CCO)sc[n+]1CCCCCCCCCCCC[n+]1csc(CCO)c1C.[Br-].[Br-] [ALBITIAZOLIUM BROMIDE],13 mg/kg,0.2 mg/kg,
2950 nM,COCCN/C(CCCCCCCCCCCC/C(=N/O)NCCOC)=N\O,> 180 mg/kg,,Activity [2]: 33%; Activity [3]: 16%; Activity [10]: Toxic
,Cn1c(CCCCCCCCCCCCc2noc(=O)n2C)noc1=O,> 45 mg/kg,> 20 mg/kg,
4.6 nM,Cl.Cl.N=C(CCCCCCCCCCCCC(=N)NCc1ccccc1)NCc1ccccc1,> 90 mg/kg,> 20 mg/kg,Activity [9]: inactive
,Cl.Cl.N=C(N)CCCCCCCCCCCCC(=N)N,> 100 mg/kg,> 10 mg/kg,Activity [9]: inactive
,O=c1[nH]c(CCCCCCCCCCCCc2noc(=O)[nH]2)no1,100 mg/kg,> 20 mg/kg,
4950 nM,O=c1onc(CCCCCCCCCCCCc2noc(=O)n2Cc2ccccc2)n1Cc1ccccc1,> 90 mg/kg,> 20 mg/kg,
